Data set [1] has as its system Human immunodeficiency virus 1. The experiment in a line: Antiviral activity against wild-type HIV1 3B infected in human C8166 cells assessed as protection against virus-induced cytopathogenicity after 3 days by measuring syncytia under inverted microscope. It is filed as functional, organism-based. Conditions: Human immunodeficiency virus 1, 3B, C8166, 72 h. In a few lines:
(§1)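 C8166 cells at 4 × 10⁵/mL infected at M.O.I. 0.06 in the presence of serial compound concentrations, with AZT and GW678248 as drug controls. After 3 days of culture, syncytia (multinucleated giant cells) counted under an inverted microscope. EC₅₀ is the concentration blocking syncytium formation by 50%.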
A general note: Damage to the host cells serves as the signal in cytopathic effect assays.

Data set [2] relates to Human immunodeficiency virus 1. The experiment in a line: Antiviral activity against HIV1 A17 expressing reverse transcriptase K103N/Y181C double mutant infected in human C8166 cells assessed as protection against virus-induced cytopathogenicity after 3 days by measuring syncytia under inverted microscope. It is filed as functional, organism-based. Conditions: Human immunodeficiency virus 1, A17, C8166, 72 h. The procedure, abridged: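 C8166 cells (4 × 10⁵/mL) infected with HIV-1 A17 at MOI 0.06 in the presence of various compound concentrations. AZT and GW678248 served as drug controls. After 3 days of culture, syncytia (multinucleated giant cells) were scored under an inverted microscope. EC₅₀ was calculated as the concentration blocking syncytium formation by 50%.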

The nature of data set [3]: Cytotoxicity against human C8166 cells by MTT colorimetric assay. Type of data set: cell-based. The procedure, abridged: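 Uninfected C8166 cells exposed to compounds; viability read by MTT colorimetric assay at absorbance 570/630 nm. CC₅₀ is the concentration reducing viability by 50%.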
(In general: Tetrazolium assays rely on reduction of a dye to a coloured formazan, in cell work by metabolically active cells.)

Data set [4] can be described thus: Selectivity index, ratio of CC50 for human C8166 cells to EC50 for HIV1 3B infected in human C8166 cells. The note with it: HIV-1 3B infected C8166 cells, read-out: Ratio CC50/EC50. It is filed as toxicity, cell-based. The procedure, abridged:
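Calculated as CC₅₀ (MTT viability of uninfected C8166 cells) divided by EC₅₀ against HIV-1 IIIB (syncytium scoring in C8166 cells, M.O.I. 0.06, 3 days).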

The subject of data set [5] is Human immunodeficiency virus 2. The experiment in a line: Antiviral activity against HIV-2 ROD infected in human C8166 cells assessed as protection against viral cytopathogenicity after 3 days by measuring syncytia under inverted microscope. Conditions: Human immunodeficiency virus 2, ISOLATE ROD, C8166, 72 h. Type of data set: functional, organism-based. In a few lines:
as §1

As to `Cc1cc(C)cc(C(=O)c2c(OCC(=O)Nc3ccc(S(N)(=O)=O)cc3C)ccc3ccccc23)c1`, the EC50 in data set [1] worked out at 7.8 nM; in data set [2], 8.4 µM; in data set [5], 45.4 µM. In data set [3], half-maximal cytotoxicity (CC50) was put at 39.1 µM. Moreover, the selectivity ratio in data set [4] is 5040.

Turning to `Cc1cc(S(N)(=O)=O)ccc1NC(=O)COc1ccc2cc(Br)ccc2c1C(=O)c1ccccc1`, the EC50 is 4610 nM in data set [1], 25.8 µM in data set [2] and 27.7 µM in data set [5]. The compound also showed a half-maximal cytotoxic concentration (CC50) in data set [3] of 29.2 µM. In data set [4], the selectivity ratio turned out to be 6.3.

Regarding `Cc1cc(S(N)(=O)=O)ccc1NC(=O)COc1ccc2cc(Br)ccc2c1C(=O)c1cc(Cl)cc(Br)c1`, the 50% effective concentration (EC50) in data set [1] came to 7570 nM; in data set [2], 10.2 µM; in data set [5], 11.1 µM. In addition, the CC50 in data set [3] was found to be 28.5 µM. In addition, the selectivity ratio in data set [4] came out at 3.8.

In the case of `Cc1cc(S(N)(=O)=O)ccc1NC(=O)COc1ccc2ccccc2c1C(=O)c1cccc(Cl)c1`, the 50% effective concentration (EC50) in data set [1] came to 33.8 nM; in data set [2] it was 9.5 µM; in data set [5] it was 34.5 µM. In addition, the CC50 in data set [3] is 37.4 µM. Further, the selectivity ratio in data set [4] was found to be 1110.

Turning to `Cc1ccc(C(=O)c2c(OCC(=O)Nc3ccc(S(N)(=O)=O)cc3C)ccc3ccccc23)cc1C`, the EC50 worked out at 609 nM in data set [1] and 12.3 µM in data set [2]. Also, in data set [3], half-maximal cytotoxicity (CC50) was put at 33 µM. Also, in data set [4], the selectivity ratio was 54.2.

`Cc1ccc(C(=O)c2c(OCC(=O)Nc3ccc(S(N)(=O)=O)cc3C)ccc3cc(Br)ccc23)cc1C`: the EC50 in data set [1] was 31900 nM; in data set [2], 28.2 µM. The compound also gave a cytotoxic concentration (CC50) in data set [3] of 85.2 µM. In addition, in data set [4], the selectivity ratio amounted to 2.7.

For `Cc1cc(S(N)(=O)=O)ccc1NC(=O)COc1ccc(Cl)cc1C(=O)c1cc(Cl)cc(C#N)c1`, the EC50 stood at 0.0014 µM in data set [2] and 2.1 µM in data set [5]. Also, in data set [3], the CC50 is above 387 µM. Moreover, the selectivity ratio in data set [4] was above 563000.

With `Cc1cccc(C(=O)c2c(OCC(=O)Nc3ccc(S(N)(=O)=O)cc3C)ccc3cc(C#N)ccc23)c1`, the half-maximal effective concentration (EC50) worked out at 791 nM in data set [1] and 10.4 µM in data set [2]. This compound returned a CC50 in data set [3] of 15.2 µM. Further, the selectivity ratio in data set [4] came to 19.2.

As to `Cc1cn([C@H]2C[C@H](N=[N+]=[N-])[C@@H](CO)O2)c(=O)[nH]c1=O` [ZIDOVUDINE], the EC50 worked out at 0.023 µM in data set [2] and 0.039 µM in data set [5]. The half-maximal cytotoxic concentration (CC50) in data set [3] worked out at 5400 µM. For the same compound, the selectivity ratio in data set [4] was found to be 422000.

As for `Cc1ccc(C)c(C(=O)c2c(OCC(=O)Nc3ccc(S(N)(=O)=O)cc3C)ccc3cc(Br)ccc23)c1`, the EC50 is 2640 nM in data set [1] and 20.7 µM in data set [2]. Further, in data set [3], the midpoint of cytotoxicity, the CC50, lay at 14 µM. For the same compound, the selectivity ratio in data set [4] turned out to be 5.3.

Consider `Cc1cc(S(N)(=O)=O)ccc1NC(=O)COc1ccc2ccccc2c1C(=O)c1ccccc1`, for which the EC50 was determined as 52.7 nM in data set [1] and 9.6 µM in data set [2]. In data set [3], this compound returned a CC50 of 33.8 µM. Moreover, the selectivity ratio in data set [4] was 642.

Consider `Cc1cc(S(N)(=O)=O)ccc1NC(=O)COc1ccc2ccccc2c1C(=O)c1cc(Cl)cc(Br)c1`, for which the half-maximal effective concentration (EC50) in data set [1] was found to be 27.1 nM; in data set [2] it was 7.5 µM. In data set [3], this compound had a cytotoxic concentration (CC50) of 36.6 µM. The selectivity ratio in data set [4] turned out to be 1350.

For `Cc1ccc(C(=O)c2c(OCC(=O)Nc3ccc(S(N)(=O)=O)cc3C)ccc3ccccc23)c(C)c1`, the EC50 in data set [1] turned out to be 139 nM; in data set [2] it was 7.9 µM. The compound also showed a CC50 in data set [3] of 25.5 µM. For the same compound, the selectivity ratio in data set [4] was determined as 183.

As to `Cc1ccc(C)c(C(=O)c2c(OCC(=O)Nc3ccc(S(N)(=O)=O)cc3C)ccc3ccccc23)c1`, the EC50 in data set [1] was found to be 11.6 nM; in data set [2] it was 7.6 µM; in data set [5], 30.3 µM. Besides, the CC50 in data set [3] worked out at 47.5 µM. For the same compound, the selectivity ratio in data set [4] stood at 4090.

As for `Cc1cc(S(N)(=O)=O)ccc1NC(=O)COc1ccc2cc(Br)ccc2c1C(=O)c1cccc(F)c1`, the 50% effective concentration (EC50) in data set [1] was found to be 9170 nM; in data set [2] it was 9.7 µM; in data set [5] it was 6 µM. In data set [3], this compound registered a CC50 of 24.5 µM. Moreover, in data set [4], the selectivity ratio was found to be 2.7.

On to `Cc1cc(S(N)(=O)=O)ccc1NC(=O)COc1ccc2cc(C#N)ccc2c1C(=O)c1cccc(Cl)c1`, for which the half-maximal effective concentration (EC50) in data set [1] amounted to 2050 nM; in data set [2], 20.6 µM. The compound further displayed a cytotoxic concentration (CC50) in data set [3] above 374 µM. Also, the selectivity ratio in data set [4] is above 183.

On to `Cc1ccc(C(=O)c2c(OCC(=O)Nc3ccc(S(N)(=O)=O)cc3C)ccc3cc(C#N)ccc23)cc1C`, for which the values for the EC50 in data set [1] and in data set [2] were 86300 nM and 97.3 µM, respectively. This compound also returned a CC50 in data set [3] above 379 µM. For the same compound, the selectivity ratio in data set [4] was above 4.4.

For `Cc1cc(S(N)(=O)=O)ccc1NC(=O)COc1ccc2ccccc2c1C(=O)c1cc(Cl)cc(C#N)c1`, the 50% effective concentration (EC50) is 4.8 nM in data set [1], 2.1 µM in data set [2] and 23.6 µM in data set [5]. Also, the midpoint of cytotoxicity in data set [3], the CC50, lay at 49.4 µM. For the same compound, the selectivity ratio in data set [4] is 10300.

As to `Cc1cc(C)cc(C(=O)c2c(OCC(=O)Nc3ccc(S(N)(=O)=O)cc3C)ccc3cc(C#N)ccc23)c1`, the EC50 in data set [1] came to 1780 nM; in data set [2], 16.3 µM. The midpoint of cytotoxicity in data set [3], the CC50, lay at 128 µM. In addition, the selectivity ratio in data set [4] worked out at 72.

As to `Cc1cc(S(N)(=O)=O)ccc1NC(=O)COc1ccc2cc(Br)ccc2c1C(=O)c1cccc(Cl)c1`, the EC50 in data set [1] was found to be 1670 nM; in data set [2], 3.9 µM. In data set [3], this compound yielded a CC50 of 6.8 µM. The selectivity ratio in data set [4] worked out at 4.1.

Regarding `Cc1ccc(C(=O)c2c(OCC(=O)Nc3ccc(S(N)(=O)=O)cc3C)ccc3cc(Br)ccc23)c(C)c1`, the 50% effective concentration (EC50) in data set [1] came out at 23600 nM; in data set [2] it was 33.1 µM. The compound also gave a CC50 in data set [3] of 61.4 µM. Besides, the selectivity ratio in data set [4] is 2.6.

For the compound `Cc1cccc(C(=O)c2c(OCC(=O)Nc3ccc(S(N)(=O)=O)cc3C)ccc3ccccc23)c1`, the EC50 in data set [1] is 13.5 nM; in data set [2], 2.4 µM; in data set [5], 28.3 µM. In data set [3], it took 40.4 µM to reach half-maximal cytotoxicity (CC50). Further, the selectivity ratio in data set [4] came out at 2990.

In the case of `Cc1cccc(C(=O)c2c(OCC(=O)Nc3ccc(S(N)(=O)=O)cc3C)ccc3cc(Br)ccc23)c1`, the half-maximal effective concentration (EC50) in data set [1] is 2300 nM; in data set [2], 3.4 µM. For the same compound, the 50% cytotoxic concentration (CC50) in data set [3] was 6.8 µM. The selectivity ratio in data set [4] came out at 2.9.

For `Cc1cc(C)cc(C(=O)c2c(OCC(=O)Nc3ccc(S(N)(=O)=O)cc3C)ccc3cc(Br)ccc23)c1`, the EC50 in data set [1] stood at 4420 nM; in data set [2] it was 7.8 µM; in data set [5], 29.8 µM. The same compound gave a CC50 in data set [3] of 31 µM. Moreover, in data set [4], the selectivity ratio stood at 7.

A word on the EC50: it is the concentration needed to bring the measured effect to its halfway point. For orientation: CC50 means the concentration giving 50% cytotoxicity.

The record behind these values is ChEMBL document CHEMBL1811846, “Synthesis and biological activity of naphthyl-substituted (B-ring) benzophenone derivatives as novel non-nucleoside HIV-1 reverse transcriptase inhibitors” (Bioorg Med Chem, 2011).
